Published values of several laboratories.
Lines come from different studies, so protocols differ.
Target: Serine/threonine-protein kinase Nek6 (NEK6, Homo sapiens, UniProt Q9HC98)
Read-out: enzyme activity
Mode: inhibitor

CCN(CC)CCNC(=O)c1c(C)[nH]c(/C=C2\C(=O)Nc3ccc(F)cc32)c1C  remaining activity (1 µM): 103%
FC(F)c1nc2ccccc2n1-c1nc(N2CCOCC2)nc(N2CCOCC2)n1  remaining activity (10 µM): 83%
Nc1nc(Nc2ccccc2)sc1C(=O)c1c(F)cccc1F  remaining activity (10 µM): 97%
COc1cc(Nc2cnc(C#N)c(O[C@H](C)CN(C)C)n2)ncc1-c1cnn(C)c1  remaining activity (radiometric; 10 µM): 96%
CCCOc1ccc(OC)c(F)c1C(=O)c1ccc(C(=O)N[C@@H]2CNC[C@H]2NC(=O)c2ccc3[nH]ncc3c2)cc1  remaining activity (10 µM): 96%
Cn1c(=O)n(-c2ccc(C(C)(C)C#N)cc2)c2c3cc(-c4cnc5ccccc5c4)ccc3ncc21  remaining activity (10 µM): 95%
Cc1ccc(Nc2nccc(N(C)c3ccc4c(C)n(C)nc4c3)n2)cc1S(N)(=O)=O  remaining activity (0.5 µM): 96.1%
CC(C)(C)c1nc(-c2cccc(NS(=O)(=O)c3c(F)cccc3F)c2F)c(-c2ccnc(N)n2)s1  remaining activity (radiometric; 1 µM): 99%
Cc1[nH]c(/C=C2\C(=O)Nc3ccc(F)cc32)c(C)c1C(=O)N[C@H]1CCN(C(=O)N(C)C)C1  remaining activity (0.1 µM): 131%
Cc1ccc(C(=O)Nc2ccc(CN3CCN(C)CC3)c(C(F)(F)F)c2)cc1C#Cc1cnc2cccnn12  remaining activity (23.5 nM): 100%
Cc1sc(C(=O)NC2COC2)cc1-n1cc(NC(=O)Nc2c(F)cccc2Cl)cn1  remaining activity (10 µM): 92.7%
Nc1nc(NC2CCCCC2)sc1C(=O)c1ccccc1  remaining activity (10 µM): 113%
